Experimental data: the array DNA melting data of Ke et al. (doi:10.1101/2024.01.08.574731)

What was measured:
[1] = folding enthalpy; higher = less favourable; fluorescence melt of hairpins on a sequencing array, two-state fit; settings: sodium 0.088 M
Procedure, shortened: (§1)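 To match UV melts, fitted temperatures were raised by 9.35 °C. These fits were bootstrapped two-state models that gave melting temperature and folding enthalpy, combined by inverse variance over four replicates. The input was normalised Cy3 fluorescence of library hairpins with annealed Cy3 and quencher oligos on a sequenced MiSeq flow cell, imaged in 50 mM Na-HEPES pH 8.0, 25 mM NaCl in 2.5 °C steps up to 60 °C.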

[2] = melting temperature; fluorescence melt of hairpins on a sequencing array, two-state fit, raised by 9.35 °C to match UV melts; settings: sodium 0.088 M
Procedure, shortened: as §1

Row | Sequence | folding enthalpy [1] [kcal/mol] | Tm [2] [°C]
1 | GATGTAGAAATACATC ((((((....)))))) | -30.3 | 45.7
2 | GATGTAGGAAACCACATC (((((.(....).))))) | -34.1 | 37.6
3 | GATGTCGGAAACGACATC (((((((....))))))) | -36.4 | 68.4
4 | GATGTCGGAAACGGCATC ((((.((....)).)))) | -46.5 | 54.4
5 | GATGTGAAAACATC (((((....))))) | -28.4 | 49
6 | GATGTGGAAACACATC ((((((....)))))) | -35.5 | 57.1
7 | GATGTTACGAAAGTAATC (((..(((....)))))) | -13.5 | 26.9
8 | GATGTTGGAAACAACACC (.(((((....))))).) | -15.6 | 34.8
9 | GATTAACCGAAAGGTATC (((..(((....)))))) | -12.7 | 27.6
10 | GATTAACGAAAGTTCATC (((.(((....))).))) | -24.6 | 33.9
11 | GATTAACGAAAGTTTATC (((.(((....))).))) | -22.8 | 34.9
12 | GATTAAGGAAACTTAGTC ((.((((....)))).)) | -12.6 | 28
13 | GATTACACGAAAGTGATC (((..(((....)))))) | -9.64 | 26.4
14 | GATTACGAAAGTAAATC ((((((....))).))) | -19.9 | 36
15 | GATTACGAAAGTAAGATC ((((((....)))..))) | -16.2 | 39
16 | GATTACGAAAGTATAATC ((((((....)))..))) | -7.84 | 27.1
17 | GATTACGAAAGTATATC ((((((....))).))) | -17.1 | 32.9
18 | GATTACGCGAAAGCGATC (((..(((....)))))) | -6.5 | 21.4
19 | GATTAGCGAAAGCTGATC (((.(((....))).))) | -31 | 51.1
20 | GATTAGGAAACTAATC ((((((....)))))) | -30.5 | 43.9
21 | GATTAGGCGAAAGCCATC (((..(((....)))))) | -8.82 | 23.4
22 | GATTAGGGAAACCTAGTC ((.((((....)))).)) | -25.4 | 33.7
23 | GATTCCCGAAAGGGGATC (((.(((....))).))) | -36.3 | 57.3

Row | Sequence | folding enthalpy [1] [kcal/mol] | Tm [2] [°C]
24 | GATTCCGAAAGGACATC ((((((....))).))) | -21.4 | 39.2
25 | GATTCCGAAAGGAGATC ((((((....))).))) | -21.3 | 33.7
26 | GATTCCGAAAGGAGTATC ((((((....)))..))) | -15.7 | 27.1
27 | GATTCCGAAAGGATCATC ((((((....)))..))) | -17 | 29.6
28 | GATTCGGGAAACCGAACC (.(((((....))))).) | -13.7 | 40.2
29 | GATTCTCCGAAAGGAATC (((..(((....)))))) | -14.2 | 28.2
30 | GATTCTGAAAAGAATC ((((((....)))))) | -33.1 | 50
31 | GATTCTGGAAACAGAGTC ((.((((....)))).)) | -30.2 | 38.3
32 | GATTGACGAAAGTCCATC (((.(((....))).))) | -23 | 39.3
33 | GATTGAGCGAAAGCTATC (((..(((....)))))) | -11.6 | 30.7
34 | GATTGAGGAAACCCAATC (((((.(....).))))) | -29.2 | 35.1
35 | GATTGCGAAAGCAAATC ((((((....))).))) | -15.9 | 50.2
36 | GATTGCGAAAGCATCATC ((((((....)))..))) | -10.9 | 29.6
37 | GATTGCGAAAGCATTATC ((((((....)))..))) | -11.2 | 26.6
38 | GATTGCGGAAACACAATC (((((.(....).))))) | -28.9 | 41.6
39 | GATTGCGGAAACGCAATC (((((((....))))))) | -37.8 | 67.9
40 | GATTGCGGAAACGTAATC ((((.((....)).)))) | -38.8 | 47.6
41 | GATTGGAAACAATC (((((....))))) | -23.6 | 40.5
42 | GATTGGACGAAAGTCATC (((..(((....)))))) | -10.5 | 27
43 | GATTGGGAAACCAATC ((((((....)))))) | -35 | 52.3
44 | GATTGGGGAAACCCAGTC ((.((((....)))).)) | -24.4 | 44.7
45 | GATTGGGGAAACCTGATC (((..((....))..))) | -18.6 | 30.6
